PMC3162318 (Journal of biomolecular screening, 2011)

Target: T1, TRβ-SRC2-2 interaction (hTRβ LBD, SRC2-2 fluorescein peptide) (Homo sapiens, UniProt P10828)
T1 sequence (P10828 209-461): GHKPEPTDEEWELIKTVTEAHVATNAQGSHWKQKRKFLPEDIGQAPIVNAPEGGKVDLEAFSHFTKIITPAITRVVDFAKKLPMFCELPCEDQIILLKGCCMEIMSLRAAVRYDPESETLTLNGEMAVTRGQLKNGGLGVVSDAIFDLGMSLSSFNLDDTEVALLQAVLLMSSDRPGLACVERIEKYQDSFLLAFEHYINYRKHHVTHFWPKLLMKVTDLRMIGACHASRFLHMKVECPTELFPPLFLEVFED
Assay: not given
Type: binding
Details: confirmation, independent samples, fluorescein fluoroprobe
In short: (§1)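 Talon-purified TRβ (eluted with T3), 0.6 uM, with 20 nM SRC2-2 peptide carrying an N-terminal Texas Red or fluorescein label, in pH 7.4 Tris buffer with 1 µM T3 and 4% DMSO. Test compound was given as 10 three-fold dilutions, top 130 µM, then incubated 3 h at ambient temperature. Polarization was read at 555/632 nm (Texas Red) or 480/535 nm (fluorescein). mP was normalized to DMSO wells with and without TRβ, and concentration-response curves were fitted.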

Structure (SMILES)	IC50
CN1CC[C@@]2(C)c3cc(O)ccc3N(C)[C@H]2O1 [geneseroline]	> 30 µM

Target: T2, TRβ-SRC2-2 interaction (hTRβ LBD, SRC2-2 Texas Red peptide) (Homo sapiens, UniProt P10828)
T2 sequence (P10828 209-461): T1 sequence (P10828 209-461)
Assay: not given
Type: binding
Details: confirmation, independent samples, Texas Red fluoroprobe
In short: as §1

Structure (SMILES)	IC50
CN1CC[C@@]2(C)c3cc(O)ccc3N(C)[C@H]2O1 [geneseroline]	> 30 µM

Target: T2, TRβ-SRC2-2 interaction (hTRβ LBD, SRC2-2 Texas Red peptide)
Assay: TRβ-SRC2-2 fluorescence polarization qHTS
Type: binding
Details: six concentrations up to 92 μM; FP inhibition

Structure (SMILES)	activity in the qHTS (active/inactive)
CS(=O)(=O)c1ccc(C(=O)OCC(=O)NC2CCS(=O)(=O)C2)cc1[N+](=O)[O-] (stereo not shown) [MLS000336487-01]	inactive
CS(=O)(=O)c1ccc(C(=O)OCC(=O)NC23CC4CC(CC(C4)C2)C3)cc1[N+](=O)[O-] [MLS000389544-01]	active
CC(=O)c1cccc(NC(=O)COC(=O)c2ccc(S(C)(=O)=O)c([N+](=O)[O-])c2)c1 [MLS000517219-01]	inactive
COc1cc(C(=O)OCC(=O)NC(=O)C2CCCCC2)ccc1OC(F)F [MLS000517502-01]	loss of the activity
CS(=O)(=O)c1ccc(C(=O)OCC(=O)NC(=O)C2CCCCC2)cc1[N+](=O)[O-] [MLS000517530-01]	active
O=C(COC(=O)c1ccncc1)NC(=O)C1CCCCC1 [MLS000565662-01]	loss of the activity
O=C(COC(=O)c1ccc(Cl)cc1O)NC(=O)C1CCCCC1 [MLS000776485-01]	loss of the activity
CS(=O)(=O)c1ccc(C(=O)OCc2nnc(-c3ccc(Cl)cc3)o2)cc1[N+](=O)[O-] [MLS001003284-01]	inactive
CC(CCc1ccccc1)NC(=O)COC(=O)c1ccc(S(C)(=O)=O)c([N+](=O)[O-])c1 (stereo not shown) [MLS001003365-01]	active
CS(=O)(=O)c1ccc(C(=O)OCc2nnc(-c3ccccc3)o2)cc1[N+](=O)[O-] [MLS001010708-01]	inactive
Cc1ccccc1NC(=O)COC(=O)c1ccc(S(C)(=O)=O)c([N+](=O)[O-])c1 [MLS001017631-01]	inactive
